≈ marks a conversion by molar mass, not a printed value.
How the values were obtained:
[1] = target: α-amylase; assay: α-amylase activity test; assay type: biochemical; conditions: α-amylase 10 U/mL, 1% soluble starch, 37 °C
[2] = tested on: α-amylase; assay: Fluorescence spectroscopy; assay type: binding
In short: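 Commercial α-amylase (10 U/mL) mixed with each theaflavin monomer (10–200 μg/mL) at each temperature. Fluorescence spectra recorded at 278 nm over a 290–450 nm scan. Ksv derived from the Stern–Volmer relation (τ0 10−8 s). Ka and n derived from a log((F0−F)/F) vs log[Q] plot. ΔH and ΔS derived from a van't Hoff fit. Results given as mean ± SD.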

[3] = tested on: α-amylase; assay: Inhibitory kinetic assay; assay type: biochemical; conditions: Lineweaver-Burk double reciprocal plots, 0.5-2.0% starch
In short: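 Commercial α-amylase (0.35 mL, 10 U/mL) preincubated alone or with theaflavin monomer for 5 min at 37 °C. Soluble starch (0.5, 1.0, 1.5, 2.0%) added and incubated 15 min at 37 °C. Reducing sugar measured with DNS reagent (100 °C, 5 min), A540. Initial velocities fitted to Michaelis–Menten for Km and Vmax. Inhibition type assigned from Lineweaver–Burk double-reciprocal plots. Results given as mean ± SD.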

IC50, inhibitory activity on α-amylase [1]: 71.43 µg/mL (≈ 127 µM)
Ka (binding constant) ([2]; 298 K): 4.4955 L/g
Ksv (quenching constant) ([2]; 298 K): 4.7890 L/g
Ka (binding constant) ([2]; 303 K): 5.1038 L/g
Ksv (quenching constant) ([2]; 303 K): 4.6468 L/g
Ka (binding constant) ([2]; 310 K): 5.6151 L/g
Ksv (quenching constant) ([2]; 310 K): 4.2950 L/g
inhibition type against α-amylase [3]: mixed
Compound: O=c1c(O)cc([C@H]2Oc3cc(O)cc(O)c3C[C@H]2O)cc2c([C@H]3Oc4cc(O)cc(O)c4C[C@H]3O)cc(O)c(O)c12 [TF1, theaflavin]
